Assay results from different studies.
Compare with care: the assays were run in different laboratories.

Structure (SMILES) | assay | system | setting | solubility
Cc1c(C(=O)O)ccc2c3n(nc12)[C@@H]1[C@H](C3)N(CC2CC2)[C@@]2(C(=O)Nc3cc(Cl)ccc32)[C@H]1c1cccc(Cl)c1F |  | FaSSIF |  | 50 µg/mL
Cc1cc(C)c2nc(-c3ccncc3)cc(C(=O)NCCCn3ccnc3)c2c1 |  | PBS |  | > 20 µM
CC(=Nc1ccc(N=Cc2ccc3[nH]cnc3c2)cc1)N(C)C | shake flask | PBS | 24 h, pH 7.4, 25 °C | ~20 µg/mL
Cc1noc(C)c1CC(=O)N1CCOc2c(cc(-c3cccc(Cl)c3)cc2OCC2CCCN(C)C2)C1 (stereo not drawn) |  | water |  | 75 µM
N#C[C@@]12C[C@@H]1[C@@H](n1cnc3c(N[C@@H](C4CCC4)C4CC4)nc(I)nc31)[C@H](O)[C@@H]2O |  | aqueous buffer | pH 7.4 | 50 µg/mL
CC(C)[C@H](NC(=O)[C@H](Cc1cscn1)NC(=O)CCc1ccccc1)C(=O)N[C@@H](CCCNC(=N)N)C(=O)c1nc2ccccc2s1 |  | PBS | 90 min, pH 7.4 | > 10 µM
Cn1cncc1[C@@](N)(c1ccc(Cl)cc1)c1ccc2c(c1)c(-c1cccc(Cl)c1)cc(=O)n2C |  | water | pH 7.6, 25 °C | 0.12 µg/mL
Cc1cccn2c(=O)c3cc(C(=O)N[C@@H](C)c4ccccc4)c(N)[n+](CCOCCO)c3nc12 |  | PBS |  | > 20 µM
O=[N+]([O-])c1ccccc1/C=N/c1c(-c2ccccc2)nc2ccc(Cl)cn12 |  | aqueous buffer | pH 7 | < 1 µg/mL
O=C(C=Cc1ccccc1)Nc1cc(-c2ccnc(N3CCC(O)CC3)c2)ccn1 |  | water | pH 7.4 | ~115 µg/mL
O=[N+]([O-])c1cccc(/C=N/c2c(-c3ccccc3)nc3ccc(Cl)cn23)c1 |  | aqueous buffer | pH 7 | 25 µg/mL
Cn1cnc2ccc(Nc3c(F)ccc(NS(=O)(=O)N4CC(F)C4)c3Cl)c(Cl)c2c1=O |  | FaSSIF | pH 6.91 | 13 µg/mL
